Calls of active or inactive are those of the source. The calls are words filed in the database; no cut-off is given here. Numbered stars: 1 amine (or outer) side, 2 acyl side, 3 side chain; on linkers, the order of the positions; unused ones are H or OH. Bridge positions count the residues as written; N and C are the ends. Square brackets hold non-standard residues; d marks the D form. Peptide text beside a SMILES is read from it. AMPB(E) = O=C(c1ccc(/N=N/c2ccc(CN[*:1])cc2)cc1)[*:2]; X3 = O=C(c1ccccc1/N=N\c1ccccc1C(=O)[*:2])[*:1]; X4 = O=C(c1ccccc1/N=N/c1ccccc1C(=O)[*:2])[*:1]; Dap = NC[C@H](N)C(=O)O
What was measured:
Assay type in all cases: functional, cell-based
[1] = system: HEK293; test: Induction of C-terminal GFP-tagged V1b receptor internalization in HEK293 cells at 1 nM incubated for 60 mins by fluorescence microscopy analysis; conditions: Homo sapiens
Method in brief: (§1)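 HEK293 cells stably expressing human V1bR with C-terminal GFP were plated overnight on poly-D-lysine coverslips and serum-starved for one day. Ligands in serum-free medium were applied for 60 min; the Z-form was diode-activated at 340 nm. Cells were fixed in 4% PFA, immunostained (anti-GFP, anti-pCREB, Hoechst) and imaged confocally. pCREB signal was normalized to medium-only controls; internalization was scored from GFP location.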

[2] = target: T1, Vasopressin V1b receptor (Homo sapiens) (UniProt P47901); test: Activation of human C-terminal GFP-tagged V1b receptor in HEK293 cells assessed as CREB phosphorylation at 1 nM incubated for 60 mins by immunostaining analysis; method in brief: as §1
T1 sequence (whole entry): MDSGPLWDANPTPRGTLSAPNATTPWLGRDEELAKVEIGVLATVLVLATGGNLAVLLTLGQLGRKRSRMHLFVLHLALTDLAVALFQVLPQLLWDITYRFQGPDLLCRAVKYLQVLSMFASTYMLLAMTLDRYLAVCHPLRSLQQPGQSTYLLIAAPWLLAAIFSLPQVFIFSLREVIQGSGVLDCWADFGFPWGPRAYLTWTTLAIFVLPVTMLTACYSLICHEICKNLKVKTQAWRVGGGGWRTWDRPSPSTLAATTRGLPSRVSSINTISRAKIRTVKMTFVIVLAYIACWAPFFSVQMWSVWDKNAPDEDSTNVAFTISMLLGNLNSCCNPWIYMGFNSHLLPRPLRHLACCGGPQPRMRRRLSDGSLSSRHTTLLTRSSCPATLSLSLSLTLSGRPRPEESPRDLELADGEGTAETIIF

[3] = target: Vasopressin V1a receptor (Homo sapiens) (UniProt P37288); test: Agonist activity at human V1a receptor transfected in HEK293 cells upto 10 uM incubated for 1 hr by IP-one HTRF assay
Method in brief: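 Stable HEK293 lines expressing hOTR, hV1aR or hV1bR (10,000 cells/well, 48 h) were preincubated in stimulation buffer for 15 min, then given ligand for 1 h at 37 °C. Z-forms were pre-irradiated at 340 nm for 1 min.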

[4] = target: Vasopressin V1a receptor (Homo sapiens) (UniProt P37288); test: Antagonist activity at human V1a receptor transfected in HEK293 cells at 10 uM relative to control; conditions: filed as antagonist
Method in brief: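 V1aR-expressing HEK293 cells received VP (1 nM final) premixed with test compound (10 or 100 μM), incubated for 1 h at 37 °C. IP1 accumulation was measured by HTRF (665/615 nm) and normalized to basal (0%) and maximal VP (100%). […] At least three independent experiments were run, each in triplicate.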

Chain of Vasopressin V1a receptor (Homo sapiens) (P37288 whole entry, looked up): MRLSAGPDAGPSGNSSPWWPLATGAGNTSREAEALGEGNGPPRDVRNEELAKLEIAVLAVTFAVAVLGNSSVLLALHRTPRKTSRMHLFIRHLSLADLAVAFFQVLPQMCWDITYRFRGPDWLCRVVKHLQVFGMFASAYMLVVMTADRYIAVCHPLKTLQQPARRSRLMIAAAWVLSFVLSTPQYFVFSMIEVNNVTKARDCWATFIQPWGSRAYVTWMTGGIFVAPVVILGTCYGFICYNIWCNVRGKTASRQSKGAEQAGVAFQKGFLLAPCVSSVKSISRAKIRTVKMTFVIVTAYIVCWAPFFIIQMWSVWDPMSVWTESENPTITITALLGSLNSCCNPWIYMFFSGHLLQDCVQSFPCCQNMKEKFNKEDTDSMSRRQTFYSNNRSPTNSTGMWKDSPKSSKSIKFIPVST

Row | SMILES | Activity [1] | Activity [3] | Activity [4] | also measured
1 | NC(=O)CC[C@@H]1NC(=O)[C@H](Cc2ccc(/N=N/c3ccccc3)cc2)NC(=O)[C@H](Cc2ccc(O)cc2)NC(=O)[C@@H](N)CSSC[C@@H](C(=O)N2CCC[C@H]2C(=O)N[C@@H](CCCN=C(N)N)C(=O)NCC(N)=O)NC(=O)[C@H](CC(N)=O)NC1=O | inactive |  |  | Activity [2]: inactive
2 | NC(=O)CC[C@@H]1NC(=O)[C@H](Cc2ccc(/N=N\c3ccccc3)cc2)NC(=O)[C@H](Cc2ccc(O)cc2)NC(=O)[C@@H](N)CSSC[C@@H](C(=O)N2CCC[C@H]2C(=O)N[C@@H](CCCN=C(N)N)C(=O)NCC(N)=O)NC(=O)[C@H](CC(N)=O)NC1=O | Active |  |  | 
3 | NC(=O)CC[C@@H]1NC(=O)[C@H](Cc2ccccc2)NC(=O)[C@H](Cc2ccc(O)cc2)NC(=O)[C@@H](N)CSSC[C@@H](C(=O)NCc2ccc(/N=N/c3ccc(C(=O)NCC(N)=O)cc3)cc2)NC(=O)[C@H](CC(N)=O)NC1=O (H-CYFQNC[AMPB(E)]G-NH2; disulfide 1-6) |  | inactive |  | 
4 | NC(=O)CC[C@@H]1NC(=O)[C@H](Cc2ccccc2)NC(=O)[C@H](Cc2ccc(O)cc2)NC(=O)[C@@H](N)CSSC[C@@H](C(=O)NCc2ccc(/N=N/c3ccc(C(=O)N[C@@H](CCCN=C(N)N)C(=O)NCC(N)=O)cc3)cc2)NC(=O)[C@H](CC(N)=O)NC1=O (H-CYFQNC[AMPB(E)]RG-NH2; disulfide 1-6) |  | inactive |  | 
5 | NC(=O)CC[C@@H]1NC(=O)[C@H](Cc2ccccc2)NC(=O)[C@H](Cc2ccc(O)cc2)NC(=O)c2ccccc2/N=N\c2ccccc2C(=O)NC[C@@H](C(=O)N2CCC[C@H]2C(=O)N[C@@H](CCCN=C(N)N)C(=O)NCC(N)=O)NC(=O)[C@H](CC(N)=O)NC1=O (YFQN[Dap]PRG-NH2; linker N-5 via X3) |  |  | Active | 
6 | NC(=O)CC[C@@H]1NC(=O)[C@H](Cc2ccccc2)NC(=O)[C@H](Cc2ccc(O)cc2)NC(=O)c2ccccc2/N=N/c2ccccc2C(=O)NC[C@@H](C(=O)N2CCC[C@H]2C(=O)N[C@@H](CCCN=C(N)N)C(=O)NCC(N)=O)NC(=O)[C@H](CC(N)=O)NC1=O (YFQN[Dap]PRG-NH2; linker N-5 via X4) |  |  | Active | 
